Bioassay records (PubChem BioAssay)
In the library only some 4.1% were active in any assay of this set; here they are far more common.
NS3 helicase inh = blocks Hepatitis C virus NS3 helicase unwinding. NS3 helicase DNA unwinding, Cy5 molecular beacon fluorescence. inhibition, % at 10.9 µM. 0.56% of 290,000 active. AID 1800;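 active = inhibition above the mean of all tested compounds plus 3 SD, set per campaign, cut at about 35% in these data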
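System: NS3 helicase fragment of HCV / Schedule: 1 h at 25 °C / Control set: DMSO alone as 0% and 110 µM thioflavine S as 100% / Reagent: Cy5/quencher beacon DNA duplex and ATP to start / Technique: Cy5 fluorescence / Replication: singlicate / Evaluation: % inhibition of end-to-start signal ratio versus controls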
MEKK2wt PB1 HTS = raises or lowers MEK5 binding to wildtype human MEKK2 PB1 domain; binding response (% of control), % at 10 µM; AID 1531; Q9Y2U5; 1.1% of 290,000 active; bead flow cytometry, Alexa488-MEK5 binding to MEKK2 WT; actives lie on both sides; in the data active = binding response below about 67% or above about 130%; inconclusive = no clear call, values can overlap the other calls; inactive = in between
MEKK2mut PB1 HTS = signal of MEK5 binding to mutant human MEKK2 PB1 domain. bead flow cytometry, Alexa488-MEK5 binding to MEKK2 mutant. percent response, % at 10 µM. 0.35% of 290,000 active; in the data active = percent response above about 24%, passing the limit was not always enough
MEKK3 PB1 HTS = modulators (inhibitors or enhancers) of MEK5 binding to human MEKK3 PB1 domain | Q99759 | bead-based flow cytometry, Alexa488-MEK5 binding to MEKK3; actives lie on both sides; 0 = blocked by unlabeled MEK5, 100 = vehicle | binding response (% of control), % at 10 µM | 1.4% of 290,000 active | AID 1529;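 active = binding response more than 3 SD above or below the average of its plate-row segment, actives on both sides; inconclusive = wells at one plate position flagged as instrument error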;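 also: Alexa488 bead fluorescence after subtracting the streptavidin-only scavenger bead signal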
Target sequence (Q99759 whole entry, looked up, the tested form may be a part): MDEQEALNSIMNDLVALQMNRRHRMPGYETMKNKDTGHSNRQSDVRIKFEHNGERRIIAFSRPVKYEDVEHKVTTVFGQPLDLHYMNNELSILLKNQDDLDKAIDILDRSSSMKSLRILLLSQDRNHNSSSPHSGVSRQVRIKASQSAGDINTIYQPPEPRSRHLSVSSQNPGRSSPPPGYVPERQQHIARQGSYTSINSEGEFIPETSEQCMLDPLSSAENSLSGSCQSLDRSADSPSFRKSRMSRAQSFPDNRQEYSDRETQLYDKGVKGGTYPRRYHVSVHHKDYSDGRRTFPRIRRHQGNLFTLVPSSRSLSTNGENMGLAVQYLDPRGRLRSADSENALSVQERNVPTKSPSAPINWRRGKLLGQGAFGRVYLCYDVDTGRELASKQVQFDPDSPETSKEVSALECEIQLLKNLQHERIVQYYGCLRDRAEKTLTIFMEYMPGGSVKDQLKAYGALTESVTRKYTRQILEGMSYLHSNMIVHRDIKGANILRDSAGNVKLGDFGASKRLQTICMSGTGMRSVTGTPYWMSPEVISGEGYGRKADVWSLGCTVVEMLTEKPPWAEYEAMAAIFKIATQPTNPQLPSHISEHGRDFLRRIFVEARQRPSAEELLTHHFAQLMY
T cruzi repl = blocks replication of Trypanosoma cruzi | 1.4% of 300,000 active | inhibition, % (concentration not given with the values) | T. cruzi beta-gal in NIH3T3, luminescence, 90 h;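 active = mean inhibition across valid replicates above about 55%, limit read from the data; inconclusive = mean below that limit but half or more replicates reach it; inactive = mean below it, under half of replicates reach it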;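 also: signal also drops with host cell toxicity which is not excluded here; higher percent means less beta-gal luminescence so fewer parasites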
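System: NIH/3T3 fibroblasts plus reporter T. cruzi. Medium: DMEM plus 2% FBS. Probe or stimulus: 5000 reporter trypomastigotes per well. Compound: single 50 nL compound addition per well in DMSO. Incubation: co-culture of at least 90 h after 3 h attachment. Detection: GalScreen β-gal luminescence, detergent lysis, 60 min. Evaluation: parasite load inhibition, %.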
DNA FID counter = counter-screen for HCV NS3 helicase inhibitors: DNA intercalator displacement. 0.17% of 290,000 active. AID 1845. DNA fluorescent intercalator displacement, fluorescence. inhibition, % at 7.9 µM; in the data active = inhibition above about 37%;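 also: higher means more ethidium bromide displaced from hairpin DNA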
Each line names hits and unclear results; the compound was inactive in the other large screens.

COc1ccc(CN(C)CCc2ccccn2)cc1OC	none (no result: T cruzi repl)
Cc1ccc(Cl)cc1N1CCN(C(=O)Cn2ncn3cccc3c2=O)CC1	none
CCOC(=O)C1CCCCN1S(=O)(=O)c1ccc2c(c1)CC(C)N2C(=O)C1CCC1 (configuration not stated)	none
O=C(O)c1cc(-c2cc3ccccc3o2)nn1-c1ccccc1	none
COc1ccc2cc(CN(Cc3cccnc3)Cc3nnnn3Cc3ccccc3)c(=O)[nH]c2c1	T cruzi repl 62
CCOC(=O)C1(CCOc2ccccc2)CCN(Cc2cccc3nonc23)CC1	T cruzi repl 57.4
O=C(CCCn1nnnc1CN1CCOCC1)N1CCN(c2ccccc2F)CC1	none
O=c1c2ccccc2[nH]c(=S)n1CCCN1CCN(c2ccccc2)CC1	T cruzi repl 57.8
COc1cc(OC)cc(C(=O)Nc2cc(-c3cn4cccnc4n3)ccc2C)c1	none
CC(C)CCNC(=O)NC(=O)CSc1nnc2ccccn12	none
CC(C)(C)NC(=O)c1ccc(COc2ccc(Cl)cc2Cl)o1	none
O=S(=O)(NC1Cc2ccccc2C1)c1ccccc1	none
Cc1cc(C)c2c(N=NN3CCOCC3)[nH]nc2n1	none
CSCCC(NS(=O)(=O)/C=C/c1ccccc1)C(=O)NCCc1ccc(S(N)(=O)=O)cc1 (configuration not stated)	none
Cc1cccc(-n2c(CNC(=O)c3cccc([N+](=O)[O-])c3C)n[nH]c2=S)c1	none
COc1ccc(S(=O)(=O)N2CCN(C/C=C/c3ccccc3)CC2)cc1F	none
CN(CCOc1ccccc1)CC(=O)Nc1ccc(S(=O)(=O)N2CCCC2)cc1	T cruzi repl 57
COC(=O)c1cccc(Oc2cccc(Cl)n2)c1	none
COc1cccc(/C=N/NC(=O)CCc2c(C)n[nH]c2C)c1O	none
Cc1cccc(C(=O)N/N=C/c2cc(Br)c(Br)o2)c1	none
Cc1ccc2n(n1)c(=O)c(Cc1ccccc1)c([O-])[n+]2-c1ccccc1	none
CCn1c2ccccc2c2cc(NC(=O)Cc3ccc(S(=O)(=O)N4CCOCC4)s3)ccc21	T cruzi repl 69.1
COCC(C)NC(=O)c1nn(Cc2ccccc2)c(=O)c2ccccc12 (configuration not stated)	none
Cc1cccc(-n2c(SCc3ccc([N+](=O)[O-])cc3)nnc2-c2c[nH]c3ccccc23)c1	T cruzi repl 65.5
COc1ccc(C(=O)C2CCCN(Cc3cccn3-c3ccc(Cl)cn3)C2)c(OC)c1 (configuration not stated)	T cruzi repl 79.0
COc1ccc(-c2csc(NC(=O)CS(=O)(=O)c3ccccc3)n2)cc1	none (no result: NS3 helicase inh, MEKK2wt PB1 HTS, MEKK2mut PB1 HTS, MEKK3 PB1 HTS, DNA FID counter)
O=S(=O)(c1cccc(NC(=S)N2CCN(c3cccc(Cl)c3)CC2)c1)C(F)F	MEKK3 PB1 HTS 134.0
CN(C)S(=O)(=O)c1ccc(N2CCCC2)c(C(=O)Nc2ccccc2OC(F)F)c1	none
CCN(CC(=O)Nc1cccc(OC)c1)c1ncnc2sc(C)c(C)c12	none
COc1ccc2[nH]c3c(NCCC4=CCCCC4)ncnc3c2c1	T cruzi repl 87.2
CCOC(=O)c1c(NC(=O)CN(C)C2CCN(C)CC2)sc(C(=O)Nc2ccccc2)c1C	DNA FID counter 37
CC(C)COc1ccc(-c2nn(-c3ccccc3)cc2C(=O)Nc2nccs2)cc1	T cruzi repl 64
O=C(COc1ccc(/C=N/NC(=O)c2cc3ccccc3o2)cc1Cl)Nc1ccccc1	T cruzi repl 72.7
COC(=O)C1CCN(C(=O)CN(C)Cc2ccc(C(C)(C)C)cc2)CC1	T cruzi repl 66.9
Cc1cc(C)n(CC(=O)N/N=C/c2cc(Br)cc([N+](=O)[O-])c2O)n1	T cruzi repl 64.8
CCOc1ccccc1NC(=O)NCc1ccccn1	none
C#CCOCCOCCOCCNc1nc(N2CCOCC2)nc(N2CCN(C(=O)[C@H](CCCCN)n3cc([C@@H](N)C(C)CC)nn3)CC2)n1 (some centres not stated)	DNA FID counter 38.3
CCOC(=O)c1ccc(-n2ccnc2)c(NC(=O)c2cccc(Br)c2)c1	T cruzi repl 62.6
O=C(NCC1CCCO1)C(c1cccs1)N(C(=O)Cn1nnc(-c2cccs2)n1)C1CCCC1 (configuration not stated)	none
CCc1cccc2c(C(=O)COC(=O)C3=NNC(=O)CC3)c[nH]c12	none
Cc1ccc(OCCN2CCN(c3nc(NCc4ccco4)c4ccccc4n3)CC2)cc1	T cruzi repl 69.9
Cc1ccc(C2(C)NC(=O)N(CC(=O)Nc3c(C)n(C)n(-c4ccccc4)c3=O)C2=O)cc1 (configuration not stated)	none
Cc1cc(C)c(S(=O)(=O)Nc2cccc(/C=C/C(=O)O)c2)c(C)c1	none
Cc1ccc(C(C)C)c(OCC(=O)NCC(c2cccs2)N2CCOCC2)c1 (configuration not stated)	none (no result: NS3 helicase inh, MEKK2wt PB1 HTS, MEKK2mut PB1 HTS, MEKK3 PB1 HTS, DNA FID counter)
O=C(Cc1ccc([N+](=O)[O-])cc1)N/N=C/c1ccc([N+](=O)[O-])o1	T cruzi repl 107
COC(=O)c1ccc(C(=O)N2CCCC(CNC(=O)c3ccccc3Cl)C2)cc1 (configuration not stated)	none
CC(C)OP(=O)(OC(C)C)C(O)c1ccc2c(c1)OCO2 (configuration not stated)	none
O=C(Nc1ccc(F)cc1)NC1CCN(Cc2ccccc2)CC1	T cruzi repl 59.6
COCCn1c(SCc2ccc(F)cc2)nc2ccccc2c1=O	none
CCCCNc1ncnc2sc3c(c12)CCN(CCC)C3	none
COc1ccc(C(C#N)Nc2ccccc2OC)cc1 (configuration not stated)	none
CCN1C(=O)N(CC)C2NC(=S)NC21 (configuration not stated)	none (no result: T cruzi repl)
COc1ccc(C(=O)C2CCCN(Cc3cnc(N4CCOCC4)s3)C2)c(OC)c1 (configuration not stated)	T cruzi repl 61.3
Cc1cc(C(C)(C)C)cc(C)c1Cn1c2[n+](c3ccc(C(F)(F)F)cc31)CCCCC2	T cruzi repl 59
O=C(CNc1cccc2ccccc12)N/N=C/c1ccc([N+](=O)[O-])o1	T cruzi repl 83
Clc1ccc(-c2csc(N/N=C\c3cccnc3)n2)cc1	T cruzi repl 55.5
FC(F)(F)c1cccc(Cn2c3[n+](c4ccc(C(F)(F)F)cc42)CCCCC3)c1	none
CC(=O)c1ccc(S(=O)(=O)Oc2ccc(-c3ccc(C(=O)O)cc3)cc2)cc1	none
